According to ChEMBL document CHEMBL1156332, “Polysubstituted pyrazoles, part 6. Synthesis of some 1-(4-chlorophenyl)-4-hydroxy-1H-pyrazol-3-carbonyl derivatives linked to nitrogenous heterocyclic ring systems as potential antitumor agents” (2010):

What was measured:
Format in all cases: functional
SK-MEL-5 = experiment: Growth inhibition of human SK-MEL-5 cells after 48 hrs by sulforhodamine B assay; conditions: SK-MEL-5, 48 h
Summary of the method: (§1)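 Adherent lines plated and held 24 h at 37 °C, 5% CO2, 100% humidity; time-zero plates TCA-fixed at drug addition. Drugs from DMSO stocks were made into five concentrations by 10-fold or half-log serial dilution and applied for 48 h continuous exposure. Cells were fixed with cold TCA (10% final) for 60 min at 4 °C, then stained with 0.4% SRB in 1% acetic acid for 10 min. Dye was solubilized in 10 mM Tris base and read at 515 nm. GI50 was taken from log concentration–growth curves.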

[1] = Cytotoxicity against human prostate cancer cells after 48 hrs by sulforhodamine B assay; conditions: Cancer cell lines
Summary of the method: (§2)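 NCI five-dose screen: about 60 human tumour lines grouped into nine subpanels were plated and incubated 24 h before dosing. Compounds went in as DMSO stock and were diluted in medium to five final concentrations (0.01–100 µM). Exposure was 48 h continuous at 37 °C, 5% CO₂, followed by TCA fixation and SRB staining read at 515 nm. Per-line GI₅₀, TGI and LC₅₀ came from log concentration–% growth curves, averaged per subpanel as MG-MID.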

ACHN = experiment: Growth inhibition of human ACHN cells after 48 hrs by sulforhodamine B assay
Summary of the method: (§3)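 NCI 60-line panel, five concentrations (0.01–100 µM) from DMSO stock diluted in medium with gentamicin. Cells were plated 24 h before dosing, with time-zero plates fixed at drug addition, then exposed 48 h at 37 °C, 5% CO₂. Adherent cells were fixed with cold TCA (10% final) and suspension cells with 16% TCA. Staining used 0.4% SRB, solubilised in 10 mM Tris and read at 515 nm. GI₅₀ was taken from log concentration–% growth curves.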

SF-539 = experiment: Growth inhibition of human SF539 cells after 48 hrs by sulforhodamine B assay; conditions: SF-539, 48 h; summary of the method: as §1
[2] = Cytotoxicity against human ovarian cancer cells after 48 hrs by sulforhodamine B assay; conditions: Cancer cell lines; summary of the method: as §2
[3] = Cytotoxicity against human colon cancer cells after 48 hrs by sulforhodamine B assay; conditions: Cancer cell lines; summary of the method: as §2
NCI-H226 = experiment: Growth inhibition of human NCI-H226 cells after 48 hrs by sulforhodamine B assay; conditions: NCI-H226, 48 h; summary of the method: as §3
DU-145 = experiment: Growth inhibition of human DU145 cells after 48 hrs by sulforhodamine B assay; conditions: DU-145, 48 h; summary of the method: as §3
[4] = Cytotoxicity against human renal cancer cells after 48 hrs by sulforhodamine B assay; conditions: Cancer cell lines; summary of the method: as §2
CAKI-1 = experiment: Growth inhibition of human Caki1 cells after 48 hrs by sulforhodamine B assay; conditions: CAKI-1, 48 h; summary of the method: as §3
[5] = Cytotoxicity against human CNS cancer cells after 48 hrs by sulforhodamine B assay; conditions: Cancer cell lines; summary of the method: as §2
COLO 205 = experiment: Growth inhibition of human COLO205 cells after 48 hrs by sulforhodamine B assay; conditions: COLO 205, 48 h; summary of the method: as §3
[6] = Cytotoxicity against human leukemia cells after 48 hrs by sulforhodamine B assay; conditions: Leukemia cell; summary of the method: as §2
NCI-H522 = experiment: Growth inhibition of human NCI-H522 cells after 48 hrs by sulforhodamine B assay; conditions: NCI-H522, 48 h; summary of the method: as §3
KM12 = experiment: Growth inhibition of human KM12 cells after 48 hrs by sulforhodamine B assay; conditions: KM12, 48 h; summary of the method: as §3
MDA-MB-435 = experiment: Growth inhibition of human MDA-MB-435 cells after 48 hrs by sulforhodamine B assay; conditions: MDA-MB-435, 48 h; summary of the method: as §3
SW-620 = experiment: Growth inhibition of human SW620 cells after 48 hrs by sulforhodamine B assay; conditions: SW-620, 48 h; summary of the method: as §1
SNB-19 = experiment: Growth inhibition of human SNB19 cells after 48 hrs by sulforhodamine B assay; conditions: SNB-19, 48 h; summary of the method: as §1
RXF 393 = experiment: Growth inhibition of human […] cells after 48 hrs by sulforhodamine B assay; conditions: RXF 393, 48 h; summary of the method: as §3
HCC 2998 = experiment: Growth inhibition of human HCC2998 cells after 48 hrs by sulforhodamine B assay; conditions: HCC 2998, 48 h; summary of the method: as §3
CCRF-CEM = experiment: Growth inhibition of human CCRF-CEM cells after 48 hrs by sulforhodamine B assay; summary of the method: as §3
NCI-H460 = experiment: Growth inhibition of human NCI-H460 cells after 48 hrs by sulforhodamine B assay; conditions: NCI-H460, 48 h; summary of the method: as §3
SF-295 = experiment: Growth inhibition of human SF295 cells after 48 hrs by sulforhodamine B assay; conditions: SF-295, 48 h; summary of the method: as §3
MCF7 = experiment: Growth inhibition of human MCF7 cells after 48 hrs by sulforhodamine B assay; conditions: MCF7, 48 h; summary of the method: as §3
NCI/ADR-RES = experiment: Growth inhibition of human NCI/ADR-RES cells after 48 hrs by sulforhodamine B assay; summary of the method: as §3
IGROV-1 = experiment: Growth inhibition of human IGROV1 cells after 48 hrs by sulforhodamine B assay; conditions: IGROV-1, 48 h; summary of the method: as §3
SF-268 = experiment: Growth inhibition of human SF268 cells after 48 hrs by sulforhodamine B assay; conditions: SF-268, 48 h; summary of the method: as §3
LOX IMVI = experiment: Growth inhibition of human LOXIMVI cells after 48 hrs by sulforhodamine B assay; summary of the method: as §3
BT-549 = experiment: Growth inhibition of human BT549 cells after 48 hrs by sulforhodamine B assay; conditions: BT-549, 48 h; summary of the method: as §3
M14 = experiment: Growth inhibition of human M14 cells after 48 hrs by sulforhodamine B assay; conditions: M14, 48 h; summary of the method: as §3
K562 = experiment: Growth inhibition of human K562 cells after 48 hrs by sulforhodamine B assay; conditions: K562, 48 h; summary of the method: as §3
OVCAR-4 = experiment: Growth inhibition of human OVCAR4 cells after 48 hrs by sulforhodamine B assay; conditions: OVCAR-4, 48 h; summary of the method: as §3
SK-OV-3 = experiment: Growth inhibition of human SKOV3 cells after 48 hrs by sulforhodamine B assay; conditions: SK-OV-3, 48 h; summary of the method: as §1
SNB-75 = experiment: Growth inhibition of human SNB75 cells after 48 hrs by sulforhodamine B assay; conditions: SNB-75, 48 h; summary of the method: as §1
T47D = experiment: Growth inhibition of human T47D cells after 48 hrs by sulforhodamine B assay; summary of the method: as §1
786-0 = experiment: Growth inhibition of human 786-0 cells after 48 hrs by sulforhodamine B assay; conditions: 786-0, 48 h; summary of the method: as §3
HT-29 = experiment: Growth inhibition of human HT-29 cells after 48 hrs by sulforhodamine B assay; conditions: HT-29, 48 h; summary of the method: as §3
[7] = Cytotoxicity against human breast cancer cells after 48 hrs by sulforhodamine B assay; conditions: Cancer cell lines; summary of the method: as §2
[8] = Cytotoxicity against human lung cancer cells after 48 hrs by sulforhodamine B assay; conditions: Cancer cell lines; summary of the method: as §2
SK-MEL-28 = experiment: Growth inhibition of human SK-MEL-28 cells after 48 hrs by sulforhodamine B assay; conditions: SK-MEL-28, 48 h; summary of the method: as §1
HOP-92 = experiment: Growth inhibition of human HOP92 cells after 48 hrs by sulforhodamine B assay; conditions: HOP-92, 48 h; summary of the method: as §3

Structure (SMILES): Cc1c2c(nn1C(=O)c1nn(-c3ccc(Cl)cc3)cc1O)-c1ccccc1CC2
- GI50 (SK-MEL-5): 370 nM
- GI50 [1]: 44 nM
- GI50 (ACHN): 48 nM
- GI50 (SF-539): 41 nM
- GI50 [2]: 115 nM
- TGI [2]: 83.6 µM
- GI50 [3]: 221 nM
- TGI [3]: 86.3 µM
- GI50 (NCI-H226): 45 nM
- GI50 (DU-145): 50 nM
- GI50 [4]: 92 nM
- TGI [4]: 67.7 µM
- GI50 (CAKI-1): 127 nM
- GI50 [5]: 36 nM
- TGI [5]: 69.1 µM
- GI50 (COLO 205): 291 nM
- GI50 [6]: 42 nM
- TGI [6]: 10.2 µM
- GI50 (NCI-H522): 55 nM
- GI50 (KM12): 70 nM
- GI50 (MDA-MB-435): 37 nM
- GI50 (SW-620): 360 nM
- GI50 (SNB-19): 45 nM
- GI50 (RXF 393): 47 nM
- GI50 (HCC 2998): 502 nM
- GI50 (CCRF-CEM): 57 nM
- GI50 (NCI-H460): 28 nM
- GI50 (SF-295): 20 nM
- GI50 (MCF7): 121 nM
- GI50 (NCI/ADR-RES): 46 nM
- GI50 (IGROV-1): 43 nM
- GI50 (SF-268): 48 nM
- GI50 (LOX IMVI): 75 nM
- GI50 (BT-549): 29 nM
- GI50 (M14): 96 nM
- GI50 (K562): 30 nM
- GI50 (OVCAR-4): 264 nM
- GI50 (SK-OV-3): 160 nM
- GI50 (SNB-75): 29 nM
- GI50 (T47D): 59 nM
- GI50 (786-0): 319 nM
- GI50 (HT-29): 241 nM
- GI50 [7]: 82 nM
- TGI [7]: 91.7 µM
- GI50 [8]: 47 nM
- TGI [8]: 68.1 µM
- GI50 (SK-MEL-28): 92 nM
- GI50 (HOP-92): 52 nM
